Data reported in ChEMBL document CHEMBL1144297, “Design and synthesis of macrocycles active against vancomycin-resistant enterococci (VRE): the interplay between d-Ala-d-Lac binding and hydrophobic effect” (2005).
≈ marks a conversion by molar mass, not a printed value. Starred links: 1 amine or outer side, 2 acyl side, 3 side chain; linkers in the order of their positions; H or OH if unused. Positions of bridges follow the written chain, without caps; N, C: chain ends. Non-standard residues stand in square brackets, D forms with d. Residues, ends and D or L forms follow the SMILES beside them. *: point of attachment. X1 = O=C1C[C@@H](C(=O)[*:2])N([*:1])C[C@H]1CS[C@@H]1CN2CCC1CC2; NMePhe(4-NMe2) = CN[C@@H](Cc1ccc(N(C)C)cc1)C(=O)O; Picolinoyl(3-OH) = O=C(c1ncccc1O)*; Phg = N[C@H](C(=O)O)c1ccccc1; dAbu = CC[C@@H](N)C(=O)O

Legend:
Enterococcus faecium [1] = assay: Minimum inhibitory concentration against vancomycin resistant Enterococci faecium L2215 strain was determined; format: functional
In short: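 Standard microdilution MIC assay against strain L2215, a Van-A clinical isolate.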

Enterococcus faecium [2] = assay: Minimum inhibitory concentration against vancomycin sensitive Enterococci faecium L568 strain was determined; format: functional
In short: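 Standard microdilution assay giving the minimum inhibitory concentration. The test organism is strain L568, which is isogenic with L569.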

Enterococcus faecalis [3] = assay: Minimum inhibitory concentration against vancomycin sensitive Enterococci faecalis L559 strain was determined; format: functional
In short: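 Standard microdilution MIC assay against strain L559, isogenic with L560.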

Enterococcus faecalis [4] = assay: Minimum inhibitory concentration against vancomycin resistant Enterococci faecalis L560 strain was determined; format: functional
In short: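 Standard microdilution MIC assay against strain L560, which forms an isogenic pair with L559.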

Staphylococcus aureus = assay: Minimum inhibitory concentration against Staphylococcus aureus L613 strain was determined
[5] = Enterococcus faecium, read-out: MIC
[6] = Enterococcus faecalis, read-out: MIC

| Structure (SMILES) | MIC (Enterococcus faecium [1]; [5]) | MIC (Enterococcus faecium [2]; [5]) | MIC (Enterococcus faecalis [3]; [6]) | MIC (Enterococcus faecalis [4]; [6]) | MIC (Staphylococcus aureus) | MIC (Enterococcus faecium [1]) | MIC (Enterococcus faecium [2]) | MIC (Enterococcus faecalis [3]) | MIC (Enterococcus faecalis [4]) |
| --- | --- | --- | --- | --- | --- | --- | --- | --- | --- |
| CC(=O)N[C@@H]1[C@H](Oc2c3cc4cc2Oc2ccc(cc2Cl)[C@@H](O[C@@H]2O[C@@H](CO)[C@@H](O)[C@H](O)[C@@H]2NC(C)=O)[C@@H]2NC(=O)[C@H](NC(=O)[C@@H]4NC(=O)[C@H]4NC(=O)[C@@H](Cc5ccc(c(Cl)c5)O3)NC(=O)[C@H](N)c3ccc(O)c(c3)Oc3cc(O)cc4c3)c3ccc(O)c(c3)-c3c(O[C@H]4O[C@H](CO)[C@@H](O)[C@@H](O)[C@@H]4O)cc(O)cc3[C@@H](C(=O)O)NC2=O)O[C@@H](CO)[C@@H](O)[C@@H]1O | > 128 µg/mL | 0.5 µg/mL (≈ 0.283 µM) | 0.125 µg/mL (≈ 0.0707 µM) | 64 µg/mL (≈ 36.2 µM) | 1 µg/mL (≈ 0.566 µM) |  |  |  |  |
| CCCCCCCCCCCNC(=O)N[C@@H](C(=O)O)C1NC(=O)[C@H](Cc2ccccc2)NC(=O)[C@H](N)Cc2ccc(c([N+](=O)[O-])c2)Oc2cc1cc(O)c2OC.Cl (some centres not stated) | > 128 µg/mL | 128 µg/mL | 128 µg/mL | > 128 µg/mL | > 128 µg/mL |  |  |  |  |
| CCCCCCCCCCCC(=O)N[C@@H](C(=O)O)C1NC(=O)[C@H](Cc2ccccc2)NC(=O)[C@H](NC(=O)[C@H](N)CC(C)C)Cc2ccc(c([N+](=O)[O-])c2)Oc2cc1cc(OCc1ccccc1)c2OC.Cl (some centres not stated) | 16 µg/mL | 256 µg/mL | 8 µg/mL | 4 µg/mL | 128 µg/mL |  |  |  |  |
| COC(=O)[C@@H](C1NC(=O)[C@H](Cc2ccccc2)NC(=O)[C@H](NC(=O)[C@H](N)CC(C)C)Cc2ccc(c([N+](=O)[O-])c2)Oc2cc1cc(OC)c2OC)N(C)C.Cl (some centres not stated) |  | > 128 µg/mL | 128 µg/mL | 128 µg/mL | > 128 µg/mL |  |  |  |  |
| CCCCCCCCCCCC(=O)N[C@@H](C(=O)O)C1NC(=O)[C@H](Cc2ccccc2)NC(=O)[C@H](NC(=O)[C@H](N)CC(C)C)Cc2ccc(cc2)Oc2cc1cc(O)c2OC.Cl (some centres not stated) |  | > 128 µg/mL | 128 µg/mL | 128 µg/mL | > 128 µg/mL |  |  |  |  |
| COc1c(O)cc2cc1Oc1ccc(cc1[N+](=O)[O-])C[C@@H](NC(=O)[C@H](N)CC(C)C)C(=O)N[C@@H](Cc1ccccc1)C(=O)NC2[C@@H](NC(C)=O)C(=O)O.Cl (some centres not stated) |  | > 1020 µg/mL | > 1020 µg/mL |  | > 1020 µg/mL |  |  |  |  |
| CCCCCCCCCCCNC(=O)N[C@@H](C(=O)O)C1NC(=O)[C@H](Cc2ccccc2)NC(=O)[C@H](NC(=O)[C@H](N)CC(C)C)Cc2ccc(c([N+](=O)[O-])c2)Oc2cc1cc(OC1OC(O)C(O)C(O)C1NC(=O)CCCCCCCCCCC)c2OC.Cl (some centres not stated) | 32 µg/mL | 256 µg/mL | 8 µg/mL | 8 µg/mL | > 256 µg/mL |  |  |  |  |
| CCCCCCCCCCCC(=O)NC1C(Oc2cc3cc(c2OC)Oc2ccc(cc2[N+](=O)[O-])C[C@@H](NC(=O)[C@H](N)CC(C)C)C(=O)N[C@@H](Cc2ccccc2)C(=O)NC3[C@@H](NC(C)=O)C(=O)O)OC(O)C(O)C1O.Cl (some centres not stated) | 1020 µg/mL | > 1020 µg/mL | 64 µg/mL | 64 µg/mL | > 1020 µg/mL |  |  |  |  |
| COC(=O)[C@H](N)C1NC(=O)[C@H](Cc2ccccc2)NC(=O)[C@H](NC(=O)[C@H](N)CC(C)C)Cc2ccc(c([N+](=O)[O-])c2)Oc2cc1cc(O)c2OC.Cl (some centres not stated) |  | > 1020 µg/mL | 512 µg/mL | 512 µg/mL | > 1020 µg/mL |  |  |  |  |
| CCCCCCCCCCCC(=O)N[C@@H](C(=O)O)C1NC(=O)[C@H](Cc2ccccc2)NC(=O)[C@H](NC(=O)[C@H](N)CC(C)C)Cc2ccc(c([N+](=O)[O-])c2)Oc2cc1cc(O)c2OC.Cl (stereo in doubt; 2d) | 8 µg/mL | 128 µg/mL | 4 µg/mL | 4 µg/mL | 64 µg/mL |  |  |  |  |
| CCCCCCCCCCCC(=O)N[C@@H](C(=O)O)C1NC(=O)[C@H](Cc2ccccc2)NC(=O)[C@H](NC(=O)[C@H](N)CC(C)C)Cc2ccc(c([N+](=O)[O-])c2)Oc2cc1cc(O)c2OC.Cl (stereo in doubt; 2e) |  |  |  |  |  | 16 µg/mL | >128 µg/mL | 8 µg/mL | 8 µg/mL |
| CCN(CC)CCS(=O)(=O)[C@@H]1CCN2C(=O)c3coc(n3)CC(=O)C[C@H](O)/C=C(C)/C=C/CNC(=O)/C=C/[C@@H](C)[C@@H](C(C)C)OC(=O)[C@@H]12.CC[C@H]1NC(=O)[C@@H](NC(=O)c2ncccc2O)[C@@H](C)OC(=O)[C@H](c2ccccc2)NC(=O)[C@@H]2CC(=O)[C@H](CS[C@@H]3CN4CCC3CC4)CN2C(=O)[C@H](Cc2ccc(N(C)C)cc2)N(C)C(=O)[C@@H]2CCCN2C1=O [QUINUPRISTIN/DALFOPRISTIN] ({Picolinoyl(3-OH)}-T[dAbu]P[NMePhe(4-NMe2)][X1][Phg]; ester 1-C) | 4 µg/mL | 4 µg/mL | 4 µg/mL | 8 µg/mL | 1 µg/mL |  |  |  |  |
| CN[C@H](CC(C)C)C(=O)N[C@H]1C(=O)N[C@@H](CC(N)=O)C(=O)N[C@H]2C(=O)N[C@H]3C(=O)N[C@H](C(=O)N[C@H](C(=O)O)c4cc(O)cc(O)c4-c4cc3ccc4O)[C@H](O)c3ccc(c(Cl)c3)Oc3cc2cc(c3O[C@@H]2O[C@H](CO)[C@@H](O)[C@H](O)[C@H]2O[C@H]2C[C@](C)(N)[C@H](O)[C@H](C)O2)Oc2ccc(cc2Cl)[C@H]1O [VANCOMYCIN] | > 128 µg/mL |  | 1 µg/mL (≈ 0.69 µM) | > 128 µg/mL |  |  |  |  |  |
